Compound activity: PubChem, Johns Hopkins Ion Channel Center
Sampled rows, rich in hits. Any-hit rate of the full collection: about 3.7%.
hERG protect: compounds protecting human hERG from proarrhythmic drug block; Q12809; CHO-hERG, FluxOR thallium flux, dofetilide IC70 present; activation (rescue from dofetilide block), less the hit threshold, % at 10 µM; AID 1511; 0.51% of 310,000 active;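 active = activation above the mean of controls blocked by dofetilide plus 5 SD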;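 note: thallium influx through hERG after potassium depolarization seen as dye fluorescence rise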
Kir21 inh: Kir2.1 (mouse) channel inhibition; P35561; HEK293-Kir2.1, FluxOR thallium flux fluorescence; hits give low values; B-score at 10 µM; 0.85% of 310,000 active;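 active = fluorescence ratio B-score at or below minus 3 SD of library scores, with starting-brightness B-score within 2 SD, cut at about -4.2 in these data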;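 note: channel flux triggered by added potassium and thallium sulfate stimulus; B-score of peak minus minimum fluorescence over baseline after thallium stimulus; more negative B-score means stronger Kir2.1 block with less thallium influx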
Target sequence (P35561 whole entry, looked up): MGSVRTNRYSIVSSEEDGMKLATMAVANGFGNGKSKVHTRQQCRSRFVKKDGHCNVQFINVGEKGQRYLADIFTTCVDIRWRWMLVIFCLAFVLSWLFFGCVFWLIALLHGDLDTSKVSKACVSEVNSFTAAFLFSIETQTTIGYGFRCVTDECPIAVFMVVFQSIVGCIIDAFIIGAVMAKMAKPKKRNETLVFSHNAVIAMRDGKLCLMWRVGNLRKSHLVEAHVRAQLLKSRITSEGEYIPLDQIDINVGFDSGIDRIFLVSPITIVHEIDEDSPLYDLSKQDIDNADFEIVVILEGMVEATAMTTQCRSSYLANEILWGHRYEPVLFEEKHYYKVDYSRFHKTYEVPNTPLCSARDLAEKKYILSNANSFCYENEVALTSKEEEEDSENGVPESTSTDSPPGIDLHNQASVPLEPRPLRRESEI
KCNK9 block: human KCNK9 channel inhibition; Q9NPC2; HEK293 KCNK9, FluxOR thallium flux fluorescence; hits give low values; B-score at 10 µM; 1.2% of 310,000 active; AID 488922;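 active = ratio B-score over 3 SD below the library mean, with starting fluorescence within 5 SD of its mean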;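 note: negative B-score means less thallium flux so channel inhibition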
KCNK3 block: human KCNK3 channel inhibition, primary screen; O14649; CHO-KCNK3 thallium flux, FluxOR fluorescence; hits give low values; B-score at 10 µM; 0.84% of 340,000 active; AID 602410;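 active = B-score under library mean minus 4 SD, starting fluorescence ratio at most library mean plus 5 SD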;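 note: more negative B-score means stronger inhibition of thallium flux through KCNK3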
KCNQ1 inh: inhibitors of human KCNQ1 potassium channel | P51787 | CHO-K1 KCNQ1, FluxOR thallium flux fluorescence; hits give high values | B-score at 10 µM | 1.3% of 310,000 active | AID 2642;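 active = compounds whose thallium flux B-score, printed positive for inhibition, exceeds three library SD while starting fluorescence stays within three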;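 note: channel opened by potassium depolarization with thallium stimulus after 20 min compound exposure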
KCNQ1 act: potentiators or activators of human KCNQ1 potassium channel; P51787; CHO-K1 KCNQ1, thallium flux FluxOR fluorescence; hits give high values; B-score at 10 µM; 0.35% of 310,000 active; AID 2648;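 active = fluorescence ratio B-score, a plate-corrected score, at least three library SD, with initial intensity B-score within 5 SD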
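assay system = CHO-K1 cells stably expressing KCNQ1 | medium = assay buffer, equal DMSO in all wells | timing = 37 °C overnight plating, 90-min dark dye load, 20-min compound pretreatment | measured by = kinetic FluxOR thallium fluorescence, 10-s 1-Hz baseline, 110-s post-stimulus read | measure = fluorescence change relative to baseline, converted to B score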
KCNQ1 inh valid: confirmation of human KCNQ1 potassium channel inhibitors; shares compounds with KCNQ1 inh; KCNQ1 cell line, FluxOR thallium flux fluorescence; 93% of 1,600 active; inhibition, % at 10 µM;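 active = primary screen active, with duplicate mean exceeding buffer control mean plus 3 SD of buffer wells, cut at about 28% in these data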;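 note: 0% = buffer control ratio and 100% = XE991 inhibitor control ratio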
CHO Tl flux: activity in parental CHO cells lacking KCNQ1; 21% of 1,600 active; parental CHO-K1, FluxOR thallium flux fluorescence ratio; hits give low values; zero means no signal rise above baseline; AID 588366; shares compounds with KCNQ1 inh; fluorescence ratio (Tl flux) at 10 µM;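 active = mean of duplicate thallium-flux fluorescence ratios in parental host cells more than 5 SD below the buffer control mean, cut at about 0.38 in these data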;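 note: ratio is peak minus minimum fluorescence divided by baseline fluorescence; actives read low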
KCNQ1 APC inh: human KCNQ1 inhibition validated by electrophysiology; KCNQ1-CHO cells, automated patch clamp current; calls only at 10 µM; AID 624120; shares compounds with KCNQ1 inh; 20% of 490 active;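 active = KCNQ1 current drop exceeding 3 SD of negative control wells, seen in both duplicate runs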;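 note: steady state current during a 2 s step from -80 to +40 mV; negative values mean current inhibition and positive values mean potentiation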
KCNQ2 inh: selectivity of KCNQ1 inhibitors: inhibition of rat KCNQ2 channel; 71% of 1,600 active; KCNQ2 cells, FluxOR thallium flux fluorescence; inhibition, % at 10 µM; shares compounds with KCNQ1 inh; AID 651746;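 active = mean percent inhibition of the KCNQ2 thallium signal more than 5 SD above the buffer-only control wells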;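 note: KCNQ2 expressed in CHO cells; 0% = buffer control wells and 100% = XE-991 inhibitor control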
KCNQ1 KCNE1 spec: human KCNQ1/KCNE1 inhibition in KCNQ1 specificity screen | shares compounds with KCNQ1 inh | KCNQ1/KCNE1 cells, FluxOR thallium flux fluorescence | inhibition, % at 10 µM | 77% of 1,600 active;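 active = mean percent inhibition of duplicate wells above the buffer-only control mean plus 3 SD of those controls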;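 note: 0% = buffer only wells and 100% = XE-991 inhibitor control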
* = called active by the depositor; i = inactive; x = not tested or not shown; + = active, no number.

SMILES	hERG protect	Kir21 inh	KCNK9 block	KCNK3 block	KCNQ1 inh	KCNQ1 act	KCNQ1 inh valid	CHO Tl flux	KCNQ2 inh	KCNQ1 KCNE1 spec	others
Cc1ccc(S(=O)(=O)N2CCCCC2)cc1NC(=O)c1nn(C)c(=O)c2ccccc12	x	x	x	i	x	x	x	x	x	x
O=C(Cn1cnc2ccccc21)Nc1ccc(SC(F)F)cc1	-14.3	-0.9	i	i	7*	i	115.0*	0.46	71.3%*	57.5%*	KCNQ1 APC inh=+
O=C(NCC1COc2ccccc2O1)c1cccc(S(=O)(=O)N2CCN(c3ccccc3)CC2)c1 (stereo not drawn)	x	x	x	i	x	x	x	x	x	x
CC1Sc2ccc(S(=O)(=O)N3CCC(C(=O)Nc4cccc(Cl)c4)CC3)cc2NC1=O (stereo not drawn)	-9.8	0.75	i	i	11*	i	149.5*	0.388	129.3%*	159.5%*
Cc1cc(C(=O)COC(=O)CNC(=O)c2ccco2)c(C)n1Cc1ccco1	-6.8	-0.02	i	i	i	i	x	x	x	x
CCOC(=O)Cc1c(Sc2ccccc2)c2ccccc2n1C	-3.1	0.04	-8.03*	i	7*	i	93.5*	0.47	88.0%*	114.5%*	KCNQ1 APC inh=i
CN1/C(=C/C=C(C#N)C#N)C(C)(C)c2ccccc21	-44.2	-0.03	i	i	25*	i	+	0.122*	i	i
Cc1ccc(OCC(=O)N/N=C/c2c[nH]c3ccccc23)c([N+](=O)[O-])c1	1.8	0.02	i	i	i	i	x	x	x	x
CC(C)C(=O)NC(=S)Nc1ccc(S(=O)(=O)N(C)Cc2ccccc2)cc1	-8.9	-0.29	i	i	11*	i	117.0*	0.42	104.0%*	195.5%*	KCNQ1 APC inh=i
Fc1cccc(F)c1-n1c(CN2CCCC2)csc1=S	-7.3	-1.83	i	i	i	i	x	x	x	x
Cc1nc2ccc(NS(=O)(=O)c3ccc4c(c3)OCCO4)cc2s1	-8.4	-1.8	i	i	10*	i	98.5*	0.494	69.0%*	90.0%*	KCNQ1 APC inh=i
Cc1ccc(C2(CCNS(=O)(=O)c3ccc(C)cc3)CCOC(C(C)C)C2)cc1 (stereo not drawn)	-11.6	-0.37	i	i	8*	i	94.0*	0.424	83.3%*	98.0%*	KCNQ1 APC inh=i
CC(Oc1ccc(Cl)cc1)C(=O)Nc1ccc(S(=O)(=O)N2CCOCC2)cc1 (stereo not drawn)	-6.5	-1.43	i	i	i	i	x	x	x	x
CCOC(=O)c1c(C)nc2ccc(Cl)cc2c1-c1ccccc1	-9.8	-3.17	i	i	7*	i	122.0*	0.487	117.3%*	153.5%*	KCNQ1 APC inh=i
CCOC(=O)C1CCN(c2ncnc3c2c(-c2ccccc2)cn3-c2ccccc2)CC1	-22.3	2.36	i	i	9*	i	137.5*	0.404	104.0%*	+	KCNQ1 APC inh=i
CC(C)N1CCC2(CC1)N=C(c1ccc3c(c1)OCO3)CC(c1cc(Cl)ccc1O)N2 (stereo not drawn)	-12.7	-2.09	i	i	10*	i	49.5*	0.412	106.3%*	37.5%*
Cc1[nH]c2ccccc2c1C(=O)COc1ccccc1	-12.3	-2.76	i	i	7*	i	0.0	0.481	63.3%*	40.0%*
COc1cc2ccccc2cc1C(=O)N(CCN(C)C)c1nc2ccc(C)cc2s1	-14.3	1.39	i	i	i	i	x	x	x	x
COc1ccccc1NC(=O)CN1CCN(C2c3ccccc3-c3ccccc32)CC1	-5.5	-0.02	i	i	7*	i	107.5*	0.417	100.0%*	155.0%*	KCNQ1 APC inh=i
C=CCN(CC=C)C(=S)Nc1cc(Cl)ccc1OC	0.8	-0.34	i	i	i	i	x	x	x	x
NCCC(=O)N1c2ccccc2Sc2ccc(Cl)cc21	-8.2	-4.78*	i	i	7*	i	71.5*	0.472	i	61.5%*
CC1CCCN(C(=O)c2ccc3c(c2)OCO3)C1 (stereo not drawn)	-9.1	-1.02	i	i	i	i	x	x	x	x
C=CCN1C(=O)C2C(C(=O)NC3CCCC3)C3C=CC2(O3)C1C(=O)NC1CCCC1 (stereo not drawn)	-4.4	0.03	i	i	i	i	x	x	x	x
Cc1ccc(NC(=O)C(NC2CCCc3ccccc32)c2ccccc2)cc1Cl (stereo not drawn)	-6.9	-2.15	i	i	6*	i	66.0*	0.362*	100.0%*	99.0%*
NC(=O)c1cc2ccc(O)cc2oc1=NCc1ccccc1	-59.5	-23.3	i	i	31*	i	+	0.048*	i	i
SMILES	hERG protect	Kir21 inh	KCNK9 block	KCNK3 block	KCNQ1 inh	KCNQ1 act	KCNQ1 inh valid	CHO Tl flux	KCNQ2 inh	KCNQ1 KCNE1 spec	others
CCCCOc1cccc(C2C(C(=O)c3ccc(C)o3)=C(O)C(=O)N2c2nnc(C)s2)c1 (stereo not drawn)	-11.8	-4.38	i	i	9*	i	146.5*	0.345*	104.7%*	i
CCN(CC)S(=O)(=O)c1ccc2oc(C(=O)NCC3COc4ccccc4O3)c(C)c2c1 (stereo not drawn)	-14.7	0.48	i	i	8*	i	96.5*	0.44	81.3%*	127.5%*	KCNQ1 APC inh=i
S=C(NCCSCc1ccccc1Cl)Nc1ccccc1	-9.8	-0.08	i	i	10*	i	106.5*	0.433	87.3%*	58.0%*	KCNQ1 APC inh=i
COc1cc(/C=N/NC(=O)C23CC4CC(CC(C4)C2)C3)cc(Br)c1O	-4.4	0.51	i	i	i	i	x	x	x	x
CC(=O)c1cccc(NC(=O)CSc2n[nH]c(=O)n2C2CC2)c1	x	x	x	i	x	x	x	x	x	x
c1ccc(-c2nc(NCCCn3ccnc3)c3oc4ccccc4c3n2)cc1	-33.1	-4.4	i	i	i	i	x	x	x	x
c1ccc(CNc2ncnc3nc[nH]c23)cc1	-2.2	0.96	i	i	i	i	x	x	x	x
CC(C)(C)C1CCC(OC(=O)C[N+]2(C)CCCCC2)CC1 (stereo not drawn)	-12.3	-2.2	i	i	i	i	x	x	x	x
Nc1ccc(S(=O)(=O)N2CCCC2)cc1Cl	-3.7	2.94	i	i	i	i	x	x	x	x
O=C(NC1CCCCC1)C(c1cccs1)N(C(=O)Cc1c[nH]c2ccccc12)c1ccc(F)cc1 (stereo not drawn)	-9.4	0.41	i	i	i	i	x	x	x	x
Cc1ccccc1NC(NC(=O)c1cccs1)C(Cl)(Cl)Cl (stereo not drawn)	-10.3	-1.71	i	i	13*	i	120.5*	0.429	i	114.5%*	KCNQ1 APC inh=i
